# “Also recorded” adds a separate entry of the source. Like-named read-outs stand apart in the source and are kept apart here. Marks after values point to notes of the source that are not given here.
# Key:
# JAK2 = settings: metabolites; ref data on file; cited from earlier work
# [1] = Phase 1 hepatic impairment study; assay type: in vivo, human; settings: for MRAUCinf (ratio of metabolite to abrocitinib for AUCinf) / tmax / AUCinf / AUClast / Cmax / AUC(0-inf) / AUC(0-t): single 200-mg oral dose of abrocitinib; for MRAUCinf (ratio of metabolite to abrocitinib for AUCinf) / AUCinf / AUClast / Cmax / AUC(0-inf) / AUC(0-t): geometric mean (geometric %CV); for tmax: median (range); for AUC(0-inf): AUCinf; for AUC(0-t): AUClast
# [2] = ref data on file; cited from earlier work
# [3] = molecular target: IFN‐α signaling (JAK1/TYK2 kinase dimer); settings: read-out: In vitro whole blood IFN‐α IC50, ref data on file; cited from earlier work
# [4] = ref data on file; cited from earlier work; remark: listed apart in the source
# tyrosine kinase 2 (TYK2) = settings: metabolites; ref data on file; cited from earlier work
# [5] = single oral dose 200-mg abrocitinib/80 μg (500 nCi) [14C]; ref data on file; cited from earlier work
# [6] = test system: IFN‐α signaling (JAK1/TYK2 kinase dimer); experiment: In vitro whole blood inhibition of IFN-α signaling; assay type: cell-based; settings: read-out: unbound IC50 (IC50,u) of IFN‐α signaling; IC50,u = IC50 × [fu / (blood/plasma ratio)]
# JAK3 = settings: metabolites; ref data on file; cited from earlier work
# JAK1 = settings: ref data on file; cited from earlier work
# [7] = Phase 1 hepatic impairment study; assay type: in vivo, human
# Outline: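 Single oral dose after an overnight fast, 8 subjects per hepatic function group. Adverse events, vital signs, physical exams, 12-lead ECGs and safety laboratory tests were assessed up to 72 h post-dose. Treatment-emergent events were scored for incidence, severity and causality. Clinically significant lab abnormalities or ongoing events were followed up by telephone or onsite visit at 28–35 days.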
# [8] = up to 800-mg single dose, repeated total daily doses up to 400 mg; cited from earlier work
# [9] = ref data on file; cited from earlier work; remark: listed apart in the source
# [10] = cited from earlier work
# [11] = once daily 100 mg or 200 mg; cited from earlier work
# [12] = mild hepatic impairment compared to normal hepatic function
# [13] = mild hepatic impairment, plasma
# [14] = moderate hepatic impairment compared to normal hepatic function
# [15] = moderate hepatic impairment, plasma
# [16] = normal hepatic function, plasma
# [17] = human, plasma, po, 200 mg, mild hepatic impairment
# [18] = human, plasma, po, 200 mg, moderate hepatic impairment
# [19] = human, plasma, po, 200 mg, normal hepatic function
smiles,measurement,setting,value
CN(c1ncnc2[nH]ccc12)C1CC(NS(=O)(=O)CCCO)C1 (stereo not drawn) [M1],JAK1 enzyme kinase selectivity over JAK2,JAK2,approximately 26 fold
same,unadjusted geometric mean ratio for MRAUCinf,[1]; [12],0.239
same,MRAUCinf (ratio of metabolite to abrocitinib for AUCinf),[1]; mild hepatic impairment,0.05 (54)
same,tmax,[1]; mild hepatic impairment,1.50 (1.00‐4.00) h
same,AUCinf,[1]; [13],357.6 (49) ng • h/mL
same,AUClast,[1]; [13],338.1 (52) ng • h/mL
same,Cmax,[1]; [13],56.3 (54) ng/mL
same,unadjusted geometric mean ratio for MRAUCinf,[1]; [14],0.320
same,MRAUCinf (ratio of metabolite to abrocitinib for AUCinf),[1]; moderate hepatic impairment,0.06 (111)
same,tmax,[1]; moderate hepatic impairment,2.00 (1.00‐3.00) h
same,AUCinf,[1]; [15],552.7 (51) ng • h/mL
same,AUClast,[1]; [15],534.9 (52) ng • h/mL
same,Cmax,[1]; [15],68.9 (57) ng/mL
same,MRAUCinf (ratio of metabolite to abrocitinib for AUCinf),[1]; normal hepatic function,0.19 (100)
same,tmax,[1]; normal hepatic function,2.00 (1.00‐3.00) h
same,AUCinf,[1]; [16],1120 (28) ng • h/mL
same,AUClast,[1]; [16],1102 (29) ng • h/mL
same,Cmax,[1]; [16],241.5 (50) ng/mL
same,blood/plasma ratio,[2],1.13
same,IC50,[3],296 nM
same,fraction unbound in plasma (fu),[4],0.63
same,JAK1 enzyme kinase selectivity over TYK2,tyrosine kinase 2 (TYK2),~74 fold
same,share of circulating species,[5],11%
same,IC50,[6],165 nM
same,JAK1 enzyme kinase selectivity over JAK3,JAK3,> 230 fold
same,pharmacological activity of metabolite,JAK1,active metabolites
C[C@H](O)CS(=O)(=O)NC1CC(N(C)c2ncnc3[nH]ccc23)C1 (stereo partly drawn) [M2],JAK1 enzyme kinase selectivity over JAK2,JAK2,49 fold
same,unadjusted geometric mean ratio for MRAUCinf,[1]; [12],0.680
same,MRAUCinf (ratio of metabolite to abrocitinib for AUCinf),[1]; mild hepatic impairment,0.15 (25)
same,tmax,[1]; mild hepatic impairment,2.50 (1.00‐4.00) h
same,AUCinf,[1]; [13],1178 (22) ng • h/mL
same,AUClast,[1]; [13],1081 (25) ng • h/mL
same,Cmax,[1]; [13],139.9 (29) ng/mL
same,unadjusted geometric mean ratio for MRAUCinf,[1]; [14],0.655
same,MRAUCinf (ratio of metabolite to abrocitinib for AUCinf),[1]; moderate hepatic impairment,0.15 (78)
same,tmax,[1]; moderate hepatic impairment,2.00 (2.00‐4.00) h
same,AUCinf,[1]; [15],1309 (38) ng • h/mL
same,AUClast,[1]; [15],1192 (43) ng • h/mL
same,Cmax,[1]; [15],119.2 (43) ng/mL
same,MRAUCinf (ratio of metabolite to abrocitinib for AUCinf),[1]; normal hepatic function,0.22 (56) ^b
same,tmax,[1]; normal hepatic function,2.00 (1.00‐3.00) h
same,AUCinf,[1]; [16],1519 (36) ^b ng • h/mL
same,AUClast,[1]; [16],1395 (35) ng • h/mL
same,Cmax,[1]; [16],253.1 (40) ng/mL
same,blood/plasma ratio,[2],1.27
same,IC50,[3],90.5 nM
same,fraction unbound in plasma (fu),[4],0.71
same,JAK1 enzyme kinase selectivity over TYK2,tyrosine kinase 2 (TYK2),68 fold
same,share of circulating species,[5],12%
same,IC50,[6],50.6 nM
same,JAK1 enzyme kinase selectivity over JAK3,JAK3,> 559 fold
same,pharmacological activity of metabolite,JAK1,active metabolites
"CCCS(=O)(=O)N[C@H]1C[C@@H](N(C)c2ncnc3[nH]ccc23)C1 [abrocitinib, N‐{cis‐3‐[Methyl(7H‐pyrrolo[2,3‐d]pyrimidin‐4‐yl)amino]cyclobutyl}propane‐1‐sulfo namide]",subjects with laboratory abnormality leukocyte esterase (≥1),[7]; mild hepatic impairment,4 subjects
same,subjects reporting diarrhea,[7]; mild hepatic impairment (25%),2 subjects
same,subjects reporting headache,[7]; mild hepatic impairment (25%),2 subjects
same,subjects with treatment-emergent adverse events,[7]; mild hepatic impairment (N = 8),3 subjects
same,subjects with laboratory abnormality leukocyte esterase (≥1),[7]; moderate hepatic impairment,5 subjects
same,subjects reporting adverse events,[7]; moderate hepatic impairment (N = 8),No subjects
same,subjects with laboratory abnormality leukocyte esterase (≥1),[7]; normal hepatic function,1 subject
same,safety and tolerability,"[7]; single 200-mg oral dose, all 3 hepatic function groups",generally safe and well tolerated
same,AUC(0-inf),[1]; [17],7450 ng·h/mL
same,AUC(0-inf),[1]; [18],8600 ng·h/mL
same,AUC(0-inf),[1]; [19],5590 ng·h/mL
same,AUC(0-t),[1]; [17],7430 ng·h/mL
same,AUC(0-t),[1]; [18],8550 ng·h/mL
same,AUC(0-t),[1]; [19],5550 ng·h/mL
same,Cmax,"[1]; human, plasma, po, 200 mg, Cmax, mild hepatic impairment",1280 ng/mL
same,Cmax,"[1]; human, plasma, po, 200 mg, Cmax, moderate hepatic impairment",1430 ng/mL
same,Cmax,"[1]; human, plasma, po, 200 mg, Cmax, normal hepatic function",1350 ng/mL
same,tmax,"[1]; human, plasma, po, 200 mg, tmax, mild hepatic impairment",2 h
same,tmax,"[1]; human, plasma, po, 200 mg, tmax, moderate hepatic impairment",1 h
same,tmax,"[1]; human, plasma, po, 200 mg, tmax, normal hepatic function",2 h
same,increase in AUCinf,[1]; [12],≈ 33.3%
same,effect of hepatic impairment on PK and safety,[1]; mild or moderate hepatic impairment,no clinically relevant effect
same,increase in AUCinf,[1]; [14],~54.0%
same,safety and tolerability of higher doses,[8],safe and well tolerated
same,absolute oral bioavailability,[9],60%
same,fraction absorbed,[9],91%
same,share of circulating species,[5],26%
same,median tmax,"[10]; healthy subjects, suspension, doses of 3 to 200 mg",< 1 h
same,increases in Cmax and AUCτ with increasing dose,"[10]; multiple dose, total daily dose 30 mg up to 400 mg",greater than proportional
same,"increases in AUCinf, dose proportionality",[10]; single doses 400 and 800 mg,greater than dose proportional
same,Cmax dose proportionality,[10]; single-dose range 3 to 800 mg,increased proportionally with dose
same,efficacy and tolerability in moderate to severe atopic dermatitis,[11],effective and well tolerated; also recorded: safe and efficacious
